The values that follow come from ChEMBL document CHEMBL1139728, “Design, synthesis, and characterization of new embelin derivatives as potent inhibitors of X-linked inhibitor of apoptosis protein” (Bioorg Med Chem Lett, 2006).

Structures are written as SMILES.

For one assay, the system named is MDA-MB-231. The assay can be described thus: Growth inhibition in human MDA-MB-231 cell line. It is filed as functional, cell-based. In outline: (§1)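 Human cancer cells (MDA-MB-231 (2LMP) breast line; PC-3 prostate line) exposed to compound for 4 days across a concentration series spanning 0.01–100 μM. Growth read by WST assay; IC50 taken from the dose-response curve.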

The test system of another assay is PC-3. The assay can be described thus: Growth inhibition in human PC3 cell line. It counts as functional, cell-based. In outline: as §1
For assay [1], the target named is E3 ubiquitin-protein ligase XIAP (Homo sapiens, UniProt P98170). The assay can be described thus: Binding affinity to recombinant XIAP BIR3 by FP assay. In outline: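 Competitive fluorescence-polarization assay on the XIAP BIR3 domain; binding expressed as Ki.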
Chain of E3 ubiquitin-protein ligase XIAP (P98170 whole entry, the tested form may be a part): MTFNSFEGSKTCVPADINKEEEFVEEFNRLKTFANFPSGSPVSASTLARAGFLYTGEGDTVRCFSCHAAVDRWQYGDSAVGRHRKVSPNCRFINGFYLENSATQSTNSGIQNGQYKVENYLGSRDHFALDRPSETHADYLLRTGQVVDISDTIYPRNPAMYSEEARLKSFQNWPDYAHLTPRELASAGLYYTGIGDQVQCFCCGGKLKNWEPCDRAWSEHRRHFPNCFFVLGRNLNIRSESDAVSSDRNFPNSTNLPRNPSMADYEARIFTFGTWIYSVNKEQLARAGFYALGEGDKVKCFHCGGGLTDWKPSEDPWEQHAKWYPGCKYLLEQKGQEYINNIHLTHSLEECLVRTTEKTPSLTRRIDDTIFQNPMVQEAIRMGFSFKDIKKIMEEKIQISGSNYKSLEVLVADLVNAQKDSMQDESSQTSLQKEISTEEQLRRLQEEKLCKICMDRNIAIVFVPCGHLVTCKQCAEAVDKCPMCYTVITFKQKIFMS

Take `Cc1cccc(CCc2cccc(CCC3=C(O)C(=O)C=C(O)C3=O)c2)c1`: the half-maximal inhibitory concentration (IC50) – broadly, the concentration that gives 50% inhibition – with MDA-MB-231 is 5 µM; with PC-3, 5.5 µM.

Consider `O=C1C=C(O)C(=O)C(CCCCc2ccccc2)=C1O`, for which the Ki – broadly, a measure of affinity in units of concentration, obtained from inhibition or displacement – in assay [1] is 1300 nM.

As for `O=C1C=C(O)C(=O)C(CCc2ccccc2)=C1O`, the Ki in assay [1] stood at 710 nM.

Regarding `CCC1=C(O)C(=O)C=C(O)C1=O`, the Ki in assay [1] was found to be 10400 nM.

Regarding `CCCCc1cccc(CCC2=C(O)C(=O)C=C(O)C2=O)c1`, the Ki in assay [1] amounted to 480 nM.

Consider `CCCCCCCCCCCC1=C(O)C(=O)C=C(O)C1=O` [EMBELIN], for which, in assay [1], the inhibition constant Ki amounted to 400 nM.
